# Shown are actives, neighbours in structure and some others; about 1.4% of the full set was active somewhere.
# HTR5A inv ctr – HTR5A inverse agonists in luminescence cell assay, primary screen, counter-screen for OPRM1-OPRD1 heterodimer inverse agonist project, full-deck HTS; inhibition, % at 9.3 µM; 340,000 tested, 0.083% active; 5-hydroxytryptamine receptor 5A (Homo sapiens), P47898; AID 504634, 2011; HTR5A cell line, inverse agonism; in the data active = inhibition mostly above about 23%, no sharp cut-off; inactive = mostly below about 18%;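 note: 0% = cells with DMSO and 100% = no-cell wells with DMSO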
# Target sequence (P47898 whole entry, looked up): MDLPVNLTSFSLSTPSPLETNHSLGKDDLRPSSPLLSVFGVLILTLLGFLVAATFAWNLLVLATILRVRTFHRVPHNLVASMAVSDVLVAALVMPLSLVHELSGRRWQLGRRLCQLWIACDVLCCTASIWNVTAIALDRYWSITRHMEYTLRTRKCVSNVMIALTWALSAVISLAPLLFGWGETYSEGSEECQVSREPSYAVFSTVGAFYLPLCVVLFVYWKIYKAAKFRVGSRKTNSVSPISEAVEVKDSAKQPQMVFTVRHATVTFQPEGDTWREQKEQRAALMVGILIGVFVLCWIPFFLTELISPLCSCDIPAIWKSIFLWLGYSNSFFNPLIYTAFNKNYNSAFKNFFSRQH
# MOR-DOR ag – agonists of OPRM1-OPRD1 heterodimerization, primary screen, cell-based, luminescence. Mu-type opioid receptor (Homo sapiens) + Delta-type opioid receptor (Homo sapiens), …. cells. activation, % at 9.3 µM. 340,000 tested, 0.3% active. AID 504326, 2011;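 note: 0% = vehicle-treated cells and 100% = reference agonist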
# Arrestin-AP2 inh – inhibitors of beta-arrestin/AP2 binding, primary screen, biochemical, GPCR trafficking, flow cytometry. AID 504490, 2011. inhibition, % at 10 µM. beta-arrestin 1 C-terminal peptide binding to AP2 beta2-adaptin appendage (human). FITC-arrestin peptide / GST-AP2 beads; AP2 beta2 appendage carries R879A mutation. 340,000 tested, 0.31% active;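 active = inhibition above a set limit, near 3 SD of compounds lacking own fluorescence, cut at about 54% in these data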;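 note: plate controls were DMSO wells for no effect and 5 µM unlabelled arrestin peptide for full effect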
#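 Material – AP2 appendage R879A on GSH beads · Buffer or medium – PBS with 0.05% Tween 20 and 0.1% BSA · Probe or stimulus – fluorescein-tagged arrestin peptide at 50 nM final · Incubation – compound with beads 12 min RT, then probe 1 h RT · Detection – high-throughput flow cytometry of beads, ex 488, em 535 nm · Evaluation – percent response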
# HTR5A ag – HTR5A agonists in luminescence cell assay, primary screen, counter-screen for OPRM1-OPRD1 heterodimer agonist project, full-deck HTS; 5-hydroxytryptamine receptor 5A (Homo sapiens), P47898; cell-based; activation, % at 9.3 µM; 340,000 tested, 0.61% active; in the data active = activation mostly above about 9.5%, no sharp cut-off; inactive = mostly below about 7.6%;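 note: 0% = cells with vehicle only and 100% = reference agonist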
# MOR-DOR inv ag – inverse agonists of MOR-DOR heterodimerization, primary screen, cell-based, luminescence; cell-based MOR-DOR heterodimer luminescence, inverse agonism; inhibition, % at 9.3 µM; 340,000 tested, 0.21% active; in the data active = inhibition above about 22%, passing the limit was not always enough;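 note: 0% = cells with DMSO and 100% = wells without cells with DMSO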
# DAGLB inhibitor – DAGLB lipase inhibitors, primary screen, biochemical, fluorescence, HTS | Diacylglycerol lipase-beta (Homo sapiens), Q8NCG7 | HEK293T DAGLB membrane lysate, EnzChek fluorogenic substrate | inhibition, % at 5.17 µM | 340,000 tested, 0.059% active; in the data active = inhibition above about 34%;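 note: 0% = enzyme with vehicle and 100% = wells lacking enzyme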
# MOR-DOR ag conf – agonists of MOR-DOR heterodimerization, confirmation, cell-based, luminescence | AID 504904, 2011 | cells, luminescence complementation | activation, % at 9.3 µM | 830 tested, 45% active | shares compounds with MOR-DOR ag;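 note: 0% = vehicle-treated cells and 100% = reference agonist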
# HTR5A ag counter – HTR5A agonists in cells, counter-screen for OPRM1-OPRD1 heterodimer agonist project, cell-based, luminescence. HTR5A agonist counterscreen. shares compounds with MOR-DOR ag. 830 tested, 8% active. activation, % at 9.3 µM; in the data active = activation above about 17%;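 note: 0% = vehicle-treated cells and 100% = reference agonist response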
# Starred values were filed as active, the others as inactive; i = inactive; · = not tested or not shown. Cut-off read from the data, not from the text of the source, unless noted: active = activation above about 18%; inactive = the rest.
SMILES,HTR5A inv ctr,MOR-DOR ag,Arrestin-AP2 inh,HTR5A ag,MOR-DOR inv ag,DAGLB inhibitor,MOR-DOR ag conf,HTR5A ag counter
C=CCN1C[C@@H](C)N(C(c2ccc(C(=O)N(CC)CC)cc2)c2cccc(OC)c2)C[C@@H]1C (some centres not stated),-21,·,1,-1,·,3,·,-1
N#CC1c2ccccc2C=CN1C(=O)c1ccc(N(CCCl)CCCl)cc1 (configuration not stated),·,·,·,·,·,-2,·,·
CN1CCCC1CCOC(C)(c1ccccc1)c1ccc(Cl)cc1 (configuration not stated),-16,i,-7,-1,i,0,·,·
CC1(C(=O)O)CC12c1ccccc1-c1ccccc12 (configuration not stated),0,-5,9,0,22,0,·,·
CC(=O)c1ccc2c(c1)C1C(Cl)C(Sc3ccccc3[N+](=O)[O-])CC1C(c1ccccc1[N+](=O)[O-])N2 (configuration not stated),3,7,7,11*,-37,7,·,·
CC12CCC(O)CC1CCC1C2CCC2(C)C(C3=CC(=O)OC3)C(O)CC12O (configuration not stated),-128,69*,35,33*,-304,-2,·,·
O=C1C(=O)c2ccccc2-c2ccccc21,-44,40*,1,9,-222,-32,15,4
COc1ccc(OC(=O)N(C)C[C@H]2OCc3cnnn3CCCC(=O)N([C@H](C)CO)C[C@H]2C)cc1,·,·,·,·,·,-2,·,·
Cc1ccc(C[n+]2c(-c3ccc(C)cc3)cc(-c3ccc(C)cc3)cc2-c2ccc(C)cc2)cc1,-59,68*,-2,23*,-374,9,11,11
CCOC(=O)C1(CCc2ccccc2)CCN(Cc2cccc3c2OCO3)CC1,9,36*,16,-4,-206,-7,11,0
CCOC(=O)C1(c2ccccc2)CCN(CCC(C#N)(c2ccccc2)c2ccccc2)CC1,-25,288*,7,7,i,-17,0,4
COc1ccc(C(CNC(=O)Cc2ccc(Cl)c(Cl)c2)N(C)C)cc1 (configuration not stated),3,121*,-22,-1,i,-2,8,6
CS(=O)(=O)c1ccc(C2=C(CNC(=O)c3ccc([N+](=O)[O-])cc3)[C@H]3CC[C@@H](C2)N3CCOc2ccccc2)cc1,·,·,·,·,·,-3,·,·
CCOC(=O)C1(CCc2ccccc2)CCN(Cc2csc(C(C)=O)c2)CC1,-12,63*,11,5,-358,-5,3,18*
Clc1ccc(C(c2ccc(Cl)cc2)n2cc[n+](CC(OCc3ccc(Cl)cc3Cl)c3ccc(Cl)cc3Cl)c2)cc1 (configuration not stated),-10,63*,4,20,-347,20,50*,10
COC(=O)C1=C(c2cccc(C#N)c2)C[C@@H]2CC[C@H]1N2C(=O)NCCOc1ccccc1,-13,-1,6,2,7,-1,·,·
FC(F)(F)c1ccccc1NC1=NCCCS1,11,0,2,-4,1,-2,·,·
